# Measured values from ChEMBL document CHEMBL2177064, “Discovery and optimization of a novel spiropyrrolidine inhibitor of β-secretase (BACE1) through fragment-based drug design” (J Med Chem, 2012).
# How the values were obtained:
# [1] = Permeability from basal to apical side of RRCK cells at 2 uM; format: ADME, cell-based, Canis lupus familiaris, MDCKII-LE; details: dog, MDCK; read-out: permeability
# Summary of the method: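 Basal→apical transfer rate of test compound at 2 μM across contiguous RRCK cell monolayers, quantified by MS.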
# [2] = Intrinsic clearance in human liver microsomes assessed per mg of protein; format: ADME, Microsome; details: read-out: CLH
# [3] = Permeability from apical to basal side of MDCK cells; format: ADME, cell-based, Canis lupus familiaris; details: dog, read-out: permeability
# Summary of the method: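 Test compound applied at 2 μM to contiguous cell monolayers. Apical-to-basal transfer rate quantified by mass spectrometry.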
SMILES,Papp B→A at 2 µM [1],microsomal CLint [2],Papp A→B [3]
O=C(OCc1ccccc1)[C@H]1C[C@]2(CN1)C(=O)Nc1ccccc12,30.4 ×10⁻⁶ cm/s,,
O=C1Nc2ccccc2[C@@]12CN[C@@H](CCCc1ccccc1)C2,11.4 ×10⁻⁶ cm/s,91.3 µL/min/mg,
O=C(OCc1ccc(Br)cc1)[C@H]1C[C@]2(CN1)C(=O)Nc1ccccc12,7.11 ×10⁻⁶ cm/s,,
O=C(OC1CCS(=O)(=O)c2ccc(Br)cc21)[C@H]1C[C@]2(CN1)C(=O)Nc1ccccc12 (mixture of isomers),49.1 ×10⁻⁶ cm/s,,
O=C(NCc1ccccc1)[C@H]1C[C@]2(CN1)C(=O)Nc1ccccc12,,15 µL/min/mg,
O=C1Nc2ccccc2[C@@]12CN[C@@H](CNCc1ccccc1)C2,13.5 ×10⁻⁶ cm/s,76.7 µL/min/mg,
O=C(OC1CCOCC1)[C@H]1C[C@]2(CN1)C(=O)Nc1ccccc12,25 ×10⁻⁶ cm/s,,
N#Cc1ccc(COC(=O)[C@H]2C[C@]3(CN2)C(=O)Nc2ccccc23)cc1Br,10.2 ×10⁻⁶ cm/s,,
O=C1Nc2ccccc2[C@@]12CN[C@@H](CNCc1cccc(C(F)(F)F)c1)C2,,94.8 µL/min/mg,
COC(=O)[C@H]1C[C@]2(CN1)C(=O)Nc1ccccc12,29.5 ×10⁻⁶ cm/s,,
N#CC1(OC(=O)[C@H]2C[C@]3(CN2)C(=O)Nc2ccccc23)CCCCC1,22.7 ×10⁻⁶ cm/s,,
CN(C(=O)[C@H]1C[C@]2(CN1)C(=O)Nc1ccccc12)C1CCOCC1,2.92 ×10⁻⁶ cm/s,< 8 µL/min/mg,
O=C1Nc2ccccc2[C@@]12CN[C@@H](COCc1ccccc1)C2,23.9 ×10⁻⁶ cm/s,24.7 µL/min/mg,
CN(C)C(=O)[C@H]1C[C@]2(CN1)C(=O)Nc1ccccc12,,< 8 µL/min/mg,
CNC(=O)[C@H]1C[C@]2(CN1)C(=O)Nc1ccccc12,4.86 ×10⁻⁶ cm/s,14.3 µL/min/mg,
COC(=O)N1CCC(OC(=O)[C@H]2C[C@]3(CN2)C(=O)Nc2ccccc23)CC1,20.9 ×10⁻⁶ cm/s,,
N#Cc1ccc(COC(=O)[C@H]2C[C@]3(CN2)C(=O)Nc2ccccc23)cc1,18.4 ×10⁻⁶ cm/s,,
O=C1Nc2ccccc2[C@]12CCNC2,,,12.2 ×10⁻⁶ cm/s
O=C1Nc2ccccc2[C@@]12CN[C@@H](c1ccccc1)C2 (racemic),29.6 ×10⁻⁶ cm/s,16.6 µL/min/mg,
